Reference: publication PMC8114962 (Advanced therapeutics, 2021)

Experiments:
[1] = Solubility in aqueous solution; type: physicochemical; conditions: observation
[2] = target: T1, recombinant dg-Bcan protein (Homo sapiens, UniProt Q96GW7); experiment: Octet binding kinetics analysis, recombinant dg-Bcan; conditions: Octet RED
T1 sequence (Q96GW7 23-911): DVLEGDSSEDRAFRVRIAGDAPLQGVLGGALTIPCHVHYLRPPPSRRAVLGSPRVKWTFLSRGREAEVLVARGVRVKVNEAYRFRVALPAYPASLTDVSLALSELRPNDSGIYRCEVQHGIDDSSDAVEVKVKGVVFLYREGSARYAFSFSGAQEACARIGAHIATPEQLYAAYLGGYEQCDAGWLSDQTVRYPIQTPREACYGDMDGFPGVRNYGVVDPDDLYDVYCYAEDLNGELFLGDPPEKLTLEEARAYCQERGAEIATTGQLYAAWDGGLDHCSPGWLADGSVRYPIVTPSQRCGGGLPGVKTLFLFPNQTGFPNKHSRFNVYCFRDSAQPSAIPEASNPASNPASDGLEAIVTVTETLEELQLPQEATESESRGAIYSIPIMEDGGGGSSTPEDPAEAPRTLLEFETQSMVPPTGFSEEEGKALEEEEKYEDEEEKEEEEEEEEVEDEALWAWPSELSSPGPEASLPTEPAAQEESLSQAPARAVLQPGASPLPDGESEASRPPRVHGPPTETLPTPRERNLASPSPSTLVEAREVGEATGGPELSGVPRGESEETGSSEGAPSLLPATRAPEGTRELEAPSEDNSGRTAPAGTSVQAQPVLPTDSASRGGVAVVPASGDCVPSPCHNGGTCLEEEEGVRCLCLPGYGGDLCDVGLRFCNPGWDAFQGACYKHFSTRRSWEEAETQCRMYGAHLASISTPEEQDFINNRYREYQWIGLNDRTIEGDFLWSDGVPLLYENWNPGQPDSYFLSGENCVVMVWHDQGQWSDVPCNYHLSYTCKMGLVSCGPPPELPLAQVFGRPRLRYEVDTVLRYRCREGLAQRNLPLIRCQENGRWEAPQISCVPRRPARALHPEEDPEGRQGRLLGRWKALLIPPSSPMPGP
Outline: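 Binding kinetics of test peptides measured by biolayer interferometry (Octet RED384) against recombinant human brevican, deglycosylated before use and held in PBS with 0.1 mM EDTA, pH 6.8. Fully glycosylated Bcan served as a comparison protein. The run used working buffer (0.9% NaCl irrigation, 0.05% Tween) with 1000 rpm agitation at 30°C. KD and Rmax came from a one-site specific binding non-linear regression fit.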

Substance	solubility in aqueous solution [1]	dg-Bcan protein binding [2]
BTP-2	insoluble and precipitated in aqueous solution	
Scr-7		did not exhibit dg-Bcan protein binding
